Experiments:
[1] = target: Calcium/calmodulin-dependent protein kinase type II subunit beta (Homo sapiens) (UniProt Q13554); assay: Inhibition of CAMK2B at 1 uM
Outline: (§1)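 Competition binding screen across a kinase panel with compound at 1 μM. Read-out is % competition. Kinases not hit at this concentration were scored '<50'. No Kd was determined for hits.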

[2] = target: Phosphorylase b kinase gamma catalytic chain, liver/testis isoform (Homo sapiens) (UniProt P15735); assay: Inhibition of PHKG2 at 1 uM
[3] = target: Mast/stem cell growth factor receptor Kit (Homo sapiens) (UniProt P10721); assay: Inhibition of KIT at 1 uM
Chain of Mast/stem cell growth factor receptor Kit (Homo sapiens) (P10721 whole entry): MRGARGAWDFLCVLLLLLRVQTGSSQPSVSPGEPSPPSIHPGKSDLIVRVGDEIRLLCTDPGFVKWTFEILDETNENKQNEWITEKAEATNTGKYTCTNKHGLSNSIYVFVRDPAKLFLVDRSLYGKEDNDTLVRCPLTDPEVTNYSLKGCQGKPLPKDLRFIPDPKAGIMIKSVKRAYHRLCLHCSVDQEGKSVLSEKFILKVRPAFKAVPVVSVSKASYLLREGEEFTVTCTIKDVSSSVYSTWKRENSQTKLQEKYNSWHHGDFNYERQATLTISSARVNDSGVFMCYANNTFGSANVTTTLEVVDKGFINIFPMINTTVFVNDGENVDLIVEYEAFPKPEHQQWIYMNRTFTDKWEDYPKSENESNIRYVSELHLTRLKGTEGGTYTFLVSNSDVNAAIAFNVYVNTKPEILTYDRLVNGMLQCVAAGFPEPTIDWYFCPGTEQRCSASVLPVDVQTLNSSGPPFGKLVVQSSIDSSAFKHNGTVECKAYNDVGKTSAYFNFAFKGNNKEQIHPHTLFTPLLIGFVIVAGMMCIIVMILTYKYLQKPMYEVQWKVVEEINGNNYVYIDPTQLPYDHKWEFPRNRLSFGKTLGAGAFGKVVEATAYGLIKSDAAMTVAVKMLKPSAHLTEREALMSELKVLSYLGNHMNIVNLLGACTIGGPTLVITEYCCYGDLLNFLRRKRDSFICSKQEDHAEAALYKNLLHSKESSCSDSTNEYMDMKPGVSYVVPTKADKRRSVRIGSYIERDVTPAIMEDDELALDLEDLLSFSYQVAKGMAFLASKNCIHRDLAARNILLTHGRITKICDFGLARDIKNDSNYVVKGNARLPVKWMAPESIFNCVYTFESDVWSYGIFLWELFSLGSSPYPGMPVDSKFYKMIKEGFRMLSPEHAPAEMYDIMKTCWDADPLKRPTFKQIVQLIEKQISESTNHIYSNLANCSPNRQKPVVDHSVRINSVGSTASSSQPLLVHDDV

[4] = target: Tyrosine-protein kinase ABL2 (Homo sapiens) (UniProt P42684); assay: Inhibition of ABL2 at 1 uM; outline: as §1
[5] = target: Serine/threonine-protein kinase ULK3 (Mus musculus) (UniProt Q3U3Q1); assay: Inhibition of mouse ULK3 at 1 uM
[6] = target: Myotonin-protein kinase (Homo sapiens) (UniProt Q09013); assay: Inhibition of DMPK at 1 uM
[7] = target: Tyrosine-protein kinase JAK1 (Homo sapiens) (UniProt P23458); assay: Inhibition of JAK1(Kin.Dom.1) at 1 uM
Chain of Tyrosine-protein kinase JAK1 (Homo sapiens) (P23458 whole entry): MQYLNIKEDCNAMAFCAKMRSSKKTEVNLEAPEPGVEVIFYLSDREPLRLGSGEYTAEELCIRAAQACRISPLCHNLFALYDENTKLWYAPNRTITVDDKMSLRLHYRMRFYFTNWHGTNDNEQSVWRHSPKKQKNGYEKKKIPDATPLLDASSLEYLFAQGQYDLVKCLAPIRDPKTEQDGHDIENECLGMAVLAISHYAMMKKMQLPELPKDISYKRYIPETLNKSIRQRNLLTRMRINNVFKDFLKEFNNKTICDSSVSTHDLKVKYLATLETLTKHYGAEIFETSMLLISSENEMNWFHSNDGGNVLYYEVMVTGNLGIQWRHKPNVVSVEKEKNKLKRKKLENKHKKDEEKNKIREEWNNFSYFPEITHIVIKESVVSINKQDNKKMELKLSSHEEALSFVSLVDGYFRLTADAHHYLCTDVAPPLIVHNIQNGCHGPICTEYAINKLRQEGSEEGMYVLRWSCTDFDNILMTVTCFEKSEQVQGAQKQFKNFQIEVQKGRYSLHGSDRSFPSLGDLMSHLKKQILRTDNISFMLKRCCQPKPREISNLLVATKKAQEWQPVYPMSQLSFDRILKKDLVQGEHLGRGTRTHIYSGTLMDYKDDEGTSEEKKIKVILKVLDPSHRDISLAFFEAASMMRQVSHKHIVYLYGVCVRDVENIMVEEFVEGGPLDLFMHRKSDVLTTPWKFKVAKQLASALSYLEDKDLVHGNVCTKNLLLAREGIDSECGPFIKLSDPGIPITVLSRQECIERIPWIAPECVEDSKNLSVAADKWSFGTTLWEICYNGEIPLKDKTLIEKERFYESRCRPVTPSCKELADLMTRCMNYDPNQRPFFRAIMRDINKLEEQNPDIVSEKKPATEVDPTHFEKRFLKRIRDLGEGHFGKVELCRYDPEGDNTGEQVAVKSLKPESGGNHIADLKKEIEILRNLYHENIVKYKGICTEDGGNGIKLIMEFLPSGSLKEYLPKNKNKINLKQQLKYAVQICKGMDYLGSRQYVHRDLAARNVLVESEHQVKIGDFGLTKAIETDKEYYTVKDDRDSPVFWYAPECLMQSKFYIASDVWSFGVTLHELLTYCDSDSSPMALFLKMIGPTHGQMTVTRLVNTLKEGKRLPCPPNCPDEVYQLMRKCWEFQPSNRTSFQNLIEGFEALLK

[8] = target: STE20-like serine/threonine-protein kinase (Homo sapiens) (UniProt Q9H2G2); assay: Inhibition of SLK at 1 uM
[9] = target: Tyrosine-protein kinase Fes/Fps (Homo sapiens) (UniProt P07332); assay: Inhibition of FES at 1 uM
[10] = target: Calcium/calmodulin-dependent protein kinase type 1 (Homo sapiens) (UniProt Q14012); assay: Inhibition of CAMK1 at 1 uM; outline: as §1
[11] = target: Tyrosine-protein kinase Fyn (Homo sapiens) (UniProt P06241); assay: Inhibition of FYN at 1 uM
Chain of Tyrosine-protein kinase Fyn (Homo sapiens) (P06241 2-537 limits assumed): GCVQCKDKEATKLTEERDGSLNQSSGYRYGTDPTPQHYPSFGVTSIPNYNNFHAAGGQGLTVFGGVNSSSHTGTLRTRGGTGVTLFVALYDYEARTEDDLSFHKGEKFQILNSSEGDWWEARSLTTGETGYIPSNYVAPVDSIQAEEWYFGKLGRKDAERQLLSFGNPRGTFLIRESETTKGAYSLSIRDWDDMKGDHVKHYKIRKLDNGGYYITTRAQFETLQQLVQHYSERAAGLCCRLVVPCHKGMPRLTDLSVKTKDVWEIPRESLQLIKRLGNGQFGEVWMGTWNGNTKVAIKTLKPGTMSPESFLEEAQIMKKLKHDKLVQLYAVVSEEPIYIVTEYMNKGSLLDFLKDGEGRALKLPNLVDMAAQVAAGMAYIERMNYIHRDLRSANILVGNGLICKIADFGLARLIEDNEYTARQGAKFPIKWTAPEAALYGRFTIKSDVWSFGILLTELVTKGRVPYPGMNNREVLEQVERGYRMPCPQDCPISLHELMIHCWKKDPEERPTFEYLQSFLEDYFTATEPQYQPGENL

[12] = target: Tyrosine-protein kinase Blk (Homo sapiens) (UniProt P51451); assay: Inhibition of BLK at 1 uM; outline: as §1
Chain of Tyrosine-protein kinase Blk (Homo sapiens) (P51451 2-505 limits assumed): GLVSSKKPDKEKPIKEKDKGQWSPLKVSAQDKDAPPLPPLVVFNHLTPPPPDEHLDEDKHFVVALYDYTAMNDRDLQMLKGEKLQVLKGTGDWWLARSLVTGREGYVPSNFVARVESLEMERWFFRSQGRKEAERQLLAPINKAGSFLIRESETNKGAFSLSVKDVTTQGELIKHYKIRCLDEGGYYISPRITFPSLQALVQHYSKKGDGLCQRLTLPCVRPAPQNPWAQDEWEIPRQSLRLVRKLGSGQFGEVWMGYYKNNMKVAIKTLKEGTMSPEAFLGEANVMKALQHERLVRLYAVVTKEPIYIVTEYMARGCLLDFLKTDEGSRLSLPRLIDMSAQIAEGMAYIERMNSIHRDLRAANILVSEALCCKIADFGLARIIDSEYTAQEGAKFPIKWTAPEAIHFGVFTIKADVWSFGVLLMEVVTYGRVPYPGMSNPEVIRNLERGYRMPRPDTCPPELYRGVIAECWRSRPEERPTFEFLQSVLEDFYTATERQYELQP

[13] = target: Cyclin-dependent kinase 5 (Homo sapiens) (UniProt Q00535); assay: Inhibition of CDK5 at 1 uM
Chain of Cyclin-dependent kinase 5 (Homo sapiens) (Q00535 whole entry, looked up): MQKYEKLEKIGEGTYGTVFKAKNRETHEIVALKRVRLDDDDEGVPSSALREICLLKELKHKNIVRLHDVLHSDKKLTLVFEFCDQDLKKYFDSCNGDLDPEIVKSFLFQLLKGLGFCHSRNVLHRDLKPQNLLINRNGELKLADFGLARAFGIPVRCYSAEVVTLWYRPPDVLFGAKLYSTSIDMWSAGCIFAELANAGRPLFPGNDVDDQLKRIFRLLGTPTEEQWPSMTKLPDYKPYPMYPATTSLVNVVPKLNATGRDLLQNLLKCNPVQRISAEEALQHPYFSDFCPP

[14] = target: Insulin receptor (Homo sapiens, UniProt P06213); assay: Inhibition of INSR at 1 uM
[15] = target: Calcium/calmodulin-dependent protein kinase kinase 2 (Homo sapiens) (UniProt Q96RR4); assay: Inhibition of CAMKK2 at 1 uM
[16] = target: Tyrosine-protein kinase Lck (Homo sapiens, UniProt P06239); assay: Inhibition of LCK at 1 uM
Chain of Tyrosine-protein kinase Lck (P06239 2-509 limits assumed): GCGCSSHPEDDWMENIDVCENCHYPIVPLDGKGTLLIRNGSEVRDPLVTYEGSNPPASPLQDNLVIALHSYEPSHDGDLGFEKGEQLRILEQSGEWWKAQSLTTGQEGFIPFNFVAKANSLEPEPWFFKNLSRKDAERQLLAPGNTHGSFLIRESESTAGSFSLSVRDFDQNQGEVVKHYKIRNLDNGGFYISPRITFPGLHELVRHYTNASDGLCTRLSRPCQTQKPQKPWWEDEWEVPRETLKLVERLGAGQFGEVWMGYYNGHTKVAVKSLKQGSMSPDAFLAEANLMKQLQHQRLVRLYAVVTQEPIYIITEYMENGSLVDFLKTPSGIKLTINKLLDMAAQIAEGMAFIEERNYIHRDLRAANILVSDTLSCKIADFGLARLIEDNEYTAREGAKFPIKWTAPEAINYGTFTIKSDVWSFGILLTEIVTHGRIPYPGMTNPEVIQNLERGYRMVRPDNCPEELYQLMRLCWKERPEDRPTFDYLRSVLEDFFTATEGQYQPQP

[17] = target: Ephrin type-A receptor 7 (Homo sapiens) (UniProt Q15375); assay: Inhibition of EPHA7 at 1 uM
[18] = target: Casein kinase II subunit alpha (Homo sapiens) (UniProt P68400); assay: Inhibition of CSNK2A1 at 1 uM
[19] = target: Death-associated protein kinase 2 (Homo sapiens) (UniProt Q9UIK4); assay: Inhibition of DAPK2 at 1 uM
[20] = target: Platelet-derived growth factor receptor beta (Homo sapiens) (UniProt P09619); assay: Inhibition of PDGFRB at 1 uM
Chain of Platelet-derived growth factor receptor beta (Homo sapiens) (P09619 whole entry): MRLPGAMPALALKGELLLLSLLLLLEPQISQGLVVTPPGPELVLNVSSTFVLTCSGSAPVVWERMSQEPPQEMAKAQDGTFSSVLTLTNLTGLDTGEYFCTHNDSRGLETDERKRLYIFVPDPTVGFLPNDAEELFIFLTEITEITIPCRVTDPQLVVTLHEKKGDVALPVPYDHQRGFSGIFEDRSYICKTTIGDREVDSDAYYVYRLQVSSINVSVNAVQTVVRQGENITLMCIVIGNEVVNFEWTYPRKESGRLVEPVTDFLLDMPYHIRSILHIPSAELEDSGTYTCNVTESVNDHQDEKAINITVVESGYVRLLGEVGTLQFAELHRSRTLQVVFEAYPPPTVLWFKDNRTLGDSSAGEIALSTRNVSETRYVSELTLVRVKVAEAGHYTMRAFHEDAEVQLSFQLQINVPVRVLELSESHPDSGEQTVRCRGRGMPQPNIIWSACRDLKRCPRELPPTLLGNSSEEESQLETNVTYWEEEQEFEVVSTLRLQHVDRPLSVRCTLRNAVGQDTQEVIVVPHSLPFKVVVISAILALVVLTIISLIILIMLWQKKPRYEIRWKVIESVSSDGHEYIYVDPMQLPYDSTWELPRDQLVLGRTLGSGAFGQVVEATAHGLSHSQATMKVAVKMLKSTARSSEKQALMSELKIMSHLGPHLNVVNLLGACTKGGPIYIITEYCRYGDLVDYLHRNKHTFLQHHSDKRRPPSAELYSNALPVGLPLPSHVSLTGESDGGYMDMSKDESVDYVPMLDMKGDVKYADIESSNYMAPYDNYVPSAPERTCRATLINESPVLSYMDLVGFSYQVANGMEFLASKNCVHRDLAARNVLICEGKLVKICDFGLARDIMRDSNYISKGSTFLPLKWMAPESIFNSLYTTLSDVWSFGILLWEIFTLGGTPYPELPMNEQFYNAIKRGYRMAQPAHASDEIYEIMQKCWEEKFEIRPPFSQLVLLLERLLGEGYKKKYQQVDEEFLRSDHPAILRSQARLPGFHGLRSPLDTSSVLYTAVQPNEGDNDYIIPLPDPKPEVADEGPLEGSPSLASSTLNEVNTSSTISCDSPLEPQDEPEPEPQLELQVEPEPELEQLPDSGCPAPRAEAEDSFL

[21] = target: Tyrosine-protein kinase TXK (Homo sapiens) (UniProt P42681); assay: Inhibition of TXK at 1 uM
[22] = target: Ribosomal protein S6 kinase alpha-2 (Homo sapiens) (UniProt Q15349); assay: Inhibition of RPS6KA2 Kin.Dom. 1 at 1 uM
[23] = target: Dual specificity protein kinase CLK1 (Homo sapiens) (UniProt P49759); assay: Inhibition of CLK1 at 1 uM

inhibition [1]: < 50% | inhibition [2]: < 50% | inhibition [3]: < 50% | inhibition [4]: < 50% | inhibition [5]: < 50% | inhibition [6]: < 50% | inhibition [7]: 94% | inhibition [8]: 99% | inhibition [9]: < 50% | inhibition [10]: < 50% | inhibition [11]: < 50% | inhibition [12]: < 50% | inhibition [13]: < 50% | inhibition [14]: < 50% | inhibition [15]: < 50% | inhibition [16]: < 50% | inhibition [17]: < 50% | inhibition [18]: < 50% | inhibition [20]: < 50% | inhibition [21]: < 50% | inhibition [22]: < 50% | inhibition [23]: 100%
SMILES: CN1CCN(c2ccc(Nc3nc(N)c(C(=O)c4ccc5c(c4)OCCO5)s3)cc2)CC1
inhibition [19]: < 50%
